Reference: ChEMBL document CHEMBL4266043, “Nuclear Factor Erythroid 2-Related Factor 2 Activating Triterpenoid Saponins from Camellia japonica Roots” (J Nat Prod, 2018)
Activity calls are given as the source filed them. The rule behind the calls is not given here.

Columns and labels:
Format in all cases: cell-based
HaCaT = assay: Cytotoxicity against human HaCaT cells assessed as decrease in cell viability at 3.125 to 25 uM after 24 hrs by MTT assay
Summary of the method: (§1)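 MTT assay on HaCaT cells (RPMI 1640, 10% FBS, 37 °C, 5% CO2), plated overnight, then exposed 24 h to 3.125–25 μM. MTT (5 mg/mL solution) added for 2 h, medium removed, formazan dissolved in DMSO and read at 570 nm. Viability given as percent, mean ± SD of three independent experiments.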

[1] = target: T1, Nuclear factor erythroid 2-related factor 2 (Homo sapiens) (UniProt Q16236); assay: Activation of Nrf2 in human HaCaT cells at 25 uM after 6 hrs by ARE-driven luciferase reporter gene assay relative to control
T1 sequence (whole entry): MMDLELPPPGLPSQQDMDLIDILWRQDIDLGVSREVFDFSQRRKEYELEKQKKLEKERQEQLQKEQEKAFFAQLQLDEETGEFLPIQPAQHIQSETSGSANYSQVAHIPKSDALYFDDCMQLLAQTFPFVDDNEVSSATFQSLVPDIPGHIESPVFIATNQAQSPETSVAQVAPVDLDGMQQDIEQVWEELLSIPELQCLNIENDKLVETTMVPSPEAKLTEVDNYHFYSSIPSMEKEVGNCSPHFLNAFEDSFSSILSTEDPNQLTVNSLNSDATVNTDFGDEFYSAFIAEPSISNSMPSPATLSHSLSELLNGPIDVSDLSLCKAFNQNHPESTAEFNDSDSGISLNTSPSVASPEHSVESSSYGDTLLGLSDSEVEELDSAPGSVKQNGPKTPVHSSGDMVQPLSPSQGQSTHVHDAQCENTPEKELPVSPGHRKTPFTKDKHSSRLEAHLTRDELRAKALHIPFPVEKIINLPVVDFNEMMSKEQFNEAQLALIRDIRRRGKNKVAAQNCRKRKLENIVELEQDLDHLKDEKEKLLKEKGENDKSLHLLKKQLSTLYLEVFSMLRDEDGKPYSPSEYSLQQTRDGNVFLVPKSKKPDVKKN
Summary of the method: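 Used HaCaT cells stably carrying 3xARE-luciferase, in RPMI 1640 with 10% FBS at 37 °C, 5% CO2, plated overnight. Exposure 6 h at 25 μM. Cells lysed in passive lysis buffer 15 min at room temperature. Luciferase read by kit and normalized to total protein, expressed versus vehicle. Mean ± SD from three independent experiments, t test.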

[2] = target: T1, Nuclear factor erythroid 2-related factor 2 (Homo sapiens); assay: Activation of Nrf2 in human HaCaT cells assessed as increase in nuclear Nrf2 accumulation at 25 uM after 6 hrs by Western blot analysis
Summary of the method: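 HaCaT cells grown to 60−70% confluency, treated 6 h at 25 μM (vehicle DMSO 0.1%). Nuclear fraction obtained with M-PER lysis (10 min on ice), spin at 3000 rpm, pellet resuspended, sonicated, protein by BCA. 25 μg protein run on 10% SDS-PAGE, nitrocellulose transfer, milk block, anti-Nrf2 and histone H3 antibodies, HRP secondary, ECL detection.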

[3] = Cytotoxicity against human HaCaT cells assessed as cell viability at 25 uM after 24 hrs by MTT assay; settings: read-out: Activity; summary of the method: as §1

Compound	Activity [1]	Activity [2]	fold change (FC) [1]	Activity (HaCaT)	viability at 24 h, 25 µM [3] [%]
C/C=C(/C)C(=O)O[C@H]1[C@H](OC(=O)CC(C)C)[C@]2(CO)[C@H](OC(C)=O)[C@H](OC(C)=O)[C@]3(C)C(=CC[C@@H]4[C@@]5(C)CC[C@H](O[C@@H]6O[C@H](C(=O)O)[C@@H](O)[C@H](O[C@@H]7OC[C@H](O)[C@H](O[C@@H]8O[C@@H](C)[C@H](O)[C@@H](O)[C@H]8O)[C@H]7O)[C@H]6O)[C@@](C)(CO)[C@@H]5CC[C@]43C)[C@@H]2CC1(C)C	Active	Active	–	Non-Toxic	–
C/C=C(/C)C(=O)O[C@H]1[C@H](OC(=O)CC(C)C)[C@]2(CO)[C@H](O)[C@H](O)[C@]3(C)C(=CC[C@@H]4[C@@]5(C)CC[C@H](O[C@@H]6O[C@H](C(=O)O)[C@@H](O)[C@H](O[C@@H]7OC[C@H](O)[C@H](O[C@@H]8O[C@@H](C)[C@H](O)[C@@H](O)[C@H]8O)[C@H]7O)[C@H]6O)[C@@](C)(C=O)[C@@H]5CC[C@]43C)[C@@H]2CC1(C)C	Active	Active	–	Non-Toxic	–
CCC(C)C(=O)O[C@H]1[C@H](O)C(C)(C)C[C@H]2C3=CC[C@@H]4[C@@]5(C)CC[C@H](O[C@@H]6O[C@H](C(=O)O)[C@@H](O)[C@H](O[C@@H]7OC[C@H](O)[C@H](O[C@@H]8O[C@@H](C)[C@H](O)[C@@H](O)[C@H]8O)[C@H]7O)[C@H]6O)[C@@](C)(CO)[C@@H]5CC[C@@]4(C)[C@]3(C)[C@@H](OC(=O)CC(C)C)[C@@H](O)[C@]21CO (stereo not given in full)	Active	Active	–	Non-Toxic	–
C/C=C(/C)C(=O)O[C@H]1[C@H](OC(=O)/C(C)=C\C)[C@]2(CO)[C@H](O)[C@H](O)[C@]3(C)C(=CC[C@@H]4[C@@]5(C)CC[C@H](O[C@@H]6O[C@H](C(=O)O)[C@@H](O)[C@H](O[C@@H]7OC[C@H](O)[C@H](O[C@@H]8O[C@@H](C)[C@H](O)[C@@H](O)[C@H]8O)[C@H]7O)[C@H]6O)[C@@](C)(CO)[C@@H]5CC[C@]43C)[C@@H]2CC1(C)C	–	Active	4	Non-Toxic	–
C/C=C(/C)C(=O)O[C@H]1[C@H](OC(=O)/C(C)=C/C)[C@]2(CO)[C@H](O)[C@H](O)[C@]3(C)C(=CC[C@@H]4[C@@]5(C)CC[C@H](O[C@@H]6O[C@H](C(=O)O)[C@@H](O)[C@H](O[C@@H]7OC[C@H](O)[C@H](O[C@@H]8O[C@@H](C)[C@H](O)[C@@H](O)[C@H]8O)[C@H]7O)[C@H]6O)[C@@](C)(CO)[C@@H]5CC[C@]43C)[C@@H]2CC1(C)C	–	Active	3	Non-Toxic	–
C/C=C(/C)C(=O)O[C@H]1[C@H](OC(=O)C(C)CC)[C@]2(CO)[C@H](O)[C@H](O)[C@]3(C)C(=CC[C@@H]4[C@@]5(C)CC[C@H](O[C@@H]6O[C@H](C(=O)O)[C@@H](O)[C@H](O[C@@H]7OC[C@H](O)[C@H](O[C@@H]8O[C@@H](C)[C@H](O)[C@@H](O)[C@H]8O)[C@H]7O)[C@H]6O)[C@@](C)(C=O)[C@@H]5CC[C@]43C)[C@@H]2CC1(C)C (stereo not given in full)	Active	Active	–	Non-Toxic	–

Now from value to compound, other results behind:

Activity [1]	Activity [2]	fold change (FC) [1]	Compound	Activity (HaCaT)	viability at 24 h, 25 µM [3] [%]
Active	Active	–	C/C=C(/C)C(=O)O[C@H]1[C@H](OC(=O)C(C)CC)[C@]2(CO)[C@H](OC(C)=O)C[C@]3(C)C(=CC[C@@H]4[C@@]5(C)CC[C@H](O[C@@H]6O[C@H](C(=O)O)[C@@H](O)[C@H](O[C@@H]7OC[C@H](O)[C@H](O[C@@H]8O[C@@H](C)[C@H](O)[C@@H](O)[C@H]8O)[C@H]7O)[C@H]6O)[C@@](C)(CO)[C@@H]5CC[C@]43C)[C@@H]2CC1(C)C (stereo not given in full)	Non-Toxic	–
–	Active	2	C/C=C(/C)C(=O)O[C@H]1[C@H](OC(=O)C(C)CC)[C@]2(CO)[C@H](O)[C@H](O)[C@]3(C)C(=CC[C@@H]4[C@@]5(C)CC[C@H](O[C@@H]6O[C@H](C(=O)O)[C@@H](O)[C@H](O[C@@H]7OC[C@H](O)[C@H](O[C@@H]8O[C@@H](C)[C@H](O)[C@@H](O)[C@H]8O)[C@H]7O)[C@H]6O)[C@@](C)(CO)[C@@H]5CC[C@]43C)[C@@H]2CC1(C)C (stereo not given in full)	Non-Toxic	–
Active	Active	–	C/C=C(/C)C(=O)O[C@H]1[C@H](OC(=O)CC(C)C)[C@]2(CO)[C@H](O)C[C@]3(C)C(=CC[C@@H]4[C@@]5(C)CC[C@H](O[C@@H]6O[C@H](C(=O)O)[C@@H](O)[C@H](O[C@@H]7OC[C@H](O)[C@H](O[C@@H]8O[C@@H](C)[C@H](O)[C@@H](O)[C@H]8O)[C@H]7O)[C@H]6O)[C@@](C)(CO)[C@@H]5CC[C@]43C)[C@@H]2CC1(C)C	–	69.7
Active	Active	–	C/C=C(/C)C(=O)O[C@H]1[C@H](OC(=O)C(C)CC)[C@]2(CO)[C@H](O)C[C@]3(C)C(=CC[C@@H]4[C@@]5(C)CC[C@H](O[C@@H]6O[C@H](C(=O)O)[C@@H](O)[C@H](O[C@@H]7OC[C@H](O)[C@H](O[C@@H]8O[C@@H](C)[C@H](O)[C@@H](O)[C@H]8O)[C@H]7O)[C@H]6O)[C@@](C)(CO)[C@@H]5CC[C@]43C)[C@@H]2CC1(C)C (stereo not given in full)	–	72.7
